Source: PubChem
Compounds with a hit are over-represented: about 4.1% of the library has one in this group of screens.
KCNK3 block – human KCNK3 channel inhibition, primary screen. O14649. CHO-KCNK3 thallium flux, FluxOR fluorescence; stronger effect = lower value. B-score at 10 µM. actives 0.84% (n = 340,000). AID 602410;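 active = B-score under library mean minus 4 SD, starting fluorescence ratio at most library mean plus 5 SD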;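 also: more negative B-score means stronger inhibition of thallium flux through KCNK3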
KCNK9 inh – blocks the human KCNK9 two-pore domain potassium channel | Q9NPC2 | HEK293 KCNK9, FluxOR thallium flux fluorescence; stronger effect = lower value | B-score at 10 µM | actives 1.2% (n = 310,000);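 active = ratio B-score over 3 SD below the library mean, with starting fluorescence within 5 SD of its mean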;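 also: negative B-score means less thallium flux so channel inhibition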
KCNQ1 inh – inhibitors of human KCNQ1 potassium channel; CHO-K1 KCNQ1, FluxOR thallium flux fluorescence; stronger effect = higher value; actives 1.3% (n = 310,000); P51787; B-score at 10 µM;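 active = compounds whose thallium flux B-score, printed positive for inhibition, exceeds three library SD while starting fluorescence stays within three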;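 also: channel opened by potassium depolarization with thallium stimulus after 20 min compound exposure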
KCNQ1 act – human KCNQ1 channel potentiation or activation; P51787; CHO-K1 KCNQ1, thallium flux FluxOR fluorescence; stronger effect = higher value; B-score at 10 µM; actives 0.35% (n = 310,000);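 active = fluorescence ratio B-score, a plate-corrected score, at least three library SD, with initial intensity B-score within 5 SD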
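assay system = CHO-K1 cells stably expressing KCNQ1 | medium = assay buffer, equal DMSO in all wells | timing = 37 °C overnight plating, 90-min dark dye load, 20-min compound pretreatment | measured by = kinetic FluxOR thallium fluorescence, 10-s 1-Hz baseline, 110-s post-stimulus read | measure = fluorescence change relative to baseline, converted to B score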
Cl transport mod – modulates chloride dependent transport by human KCC2. Q9H2X9. KCC2 cells, thallium flux FluoZin-2 fluorescence. B-score of Tl+ flux slope (higher = more flux/activation; lower = inhibition) at 10 µM. actives 2.2% (n = 190,000). AID 1456;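 active = thallium flux slope and its plate-corrected score both differing from the plate sample mean at a set confidence after two filtering rounds, in either direction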;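 also: slope of fluorescence scaled to starting intensity during 10 to 20 s after thallium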
Target sequence (Q9H2X9 whole entry, looked up): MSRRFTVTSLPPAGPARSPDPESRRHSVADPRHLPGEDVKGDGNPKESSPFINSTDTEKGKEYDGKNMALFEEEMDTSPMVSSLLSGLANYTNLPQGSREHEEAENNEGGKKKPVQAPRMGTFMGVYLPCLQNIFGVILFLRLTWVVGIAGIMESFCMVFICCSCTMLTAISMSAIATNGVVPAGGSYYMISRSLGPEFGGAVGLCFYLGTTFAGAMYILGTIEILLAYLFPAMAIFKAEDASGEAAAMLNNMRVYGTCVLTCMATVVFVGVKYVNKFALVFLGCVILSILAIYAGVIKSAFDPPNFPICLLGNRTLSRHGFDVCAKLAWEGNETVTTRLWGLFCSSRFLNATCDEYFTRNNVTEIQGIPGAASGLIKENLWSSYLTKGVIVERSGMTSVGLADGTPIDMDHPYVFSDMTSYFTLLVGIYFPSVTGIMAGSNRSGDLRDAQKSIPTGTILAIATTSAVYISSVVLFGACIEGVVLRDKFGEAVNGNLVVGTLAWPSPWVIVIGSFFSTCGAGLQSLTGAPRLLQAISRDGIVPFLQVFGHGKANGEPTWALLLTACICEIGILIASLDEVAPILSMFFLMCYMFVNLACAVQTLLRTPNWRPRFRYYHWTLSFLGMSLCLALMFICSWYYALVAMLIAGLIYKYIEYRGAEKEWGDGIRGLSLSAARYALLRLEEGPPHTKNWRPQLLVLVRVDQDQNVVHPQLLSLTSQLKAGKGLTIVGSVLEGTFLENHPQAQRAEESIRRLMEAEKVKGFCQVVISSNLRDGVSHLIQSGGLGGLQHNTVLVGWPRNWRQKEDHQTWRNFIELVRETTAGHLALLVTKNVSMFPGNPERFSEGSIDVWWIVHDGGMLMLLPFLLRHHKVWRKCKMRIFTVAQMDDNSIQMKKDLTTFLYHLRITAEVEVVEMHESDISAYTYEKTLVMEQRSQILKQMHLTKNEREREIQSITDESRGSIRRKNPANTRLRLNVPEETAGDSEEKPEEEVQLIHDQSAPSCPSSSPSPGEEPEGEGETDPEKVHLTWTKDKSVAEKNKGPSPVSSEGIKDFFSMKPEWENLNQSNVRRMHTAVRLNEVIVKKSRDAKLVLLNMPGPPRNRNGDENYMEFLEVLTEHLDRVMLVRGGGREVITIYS
hERG protect – compounds protecting human hERG from proarrhythmic drug block; CHO-hERG, FluxOR thallium flux, dofetilide IC70 present; AID 1511; activation (rescue from dofetilide block), less the hit threshold, % at 10 µM; Q12809; actives 0.51% (n = 310,000);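 active = activation above the mean of controls blocked by dofetilide plus 5 SD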;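 also: thallium influx through hERG after potassium depolarization seen as dye fluorescence rise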
* hit, by the source's call; i = inactive; x = no result given.

SMILES	KCNK3 block	KCNK9 inh	KCNQ1 inh	KCNQ1 act	Cl transport mod	hERG protect
COc1ccc(N2CCN(CNC(=O)c3ccccc3)CC2)cc1	i	i	i	i	x	-1.1
CC1CC(=O)c2c(cc3c(-c4c(O)cc(O)c5c(O)c6c(cc45)OC(C)CC6=O)c(O)cc(O)c3c2O)O1 (centres undefined)	i	i	i	i	-6.11*	-5.6
O=C(NC(=S)Nc1ccccc1N1CCCC1)c1ccccc1[N+](=O)[O-]	i	i	i	i	15.7*	-4.1
Cc1cccc(NC(=O)CCc2c(C)nc3ncnn3c2C)n1	i	i	i	i	-0.335	6.4*
CCOc1ccc(NC(=O)/C(C#N)=C\c2ccc(N3CCCC3)c(C)c2)cc1	i	x	x	x	x	x
O=C(c1ccc2c(c1)OCO2)C1CCCN(C2CCN(CCc3ccccc3)CC2)C1 (centres undefined)	i	i	i	i	x	-11.4
C=CCNC(=O)COC(=O)c1ccc(Cl)c(S(=O)(=O)N(Cc2ccccc2)c2ccccc2)c1	i	i	6*	i	-3.08	-7.3
CCc1ccc(C(=O)NC(CC(C)C)C(=O)O)cc1 (centres undefined)	i	i	i	i	4.68*	-9.2
CCCCOC(=O)c1cc(C)nc2ccc(Br)cc12	i	i	i	i	-0.0808	6.5*
Cc1ccc(NC(=O)COc2cccc(-n3cnnn3)c2)cc1S(=O)(=O)N1CCOCC1	i	x	x	x	x	x
Cc1cc(C=C2C(=O)c3ccccc3C2=O)c(C)n1C	i	i	i	i	-0.203	-5.2
CC12CCC(C(=O)N(CSC(=S)N/N=C\c3ccccc3O)C1=O)C2(C)C (centres undefined)	i	i	i	i	12.7*	-11.5
CCOc1ccc(C(=O)NC(C(=O)NCc2cccnc2)C(C)C)cc1 (centres undefined)	i	i	i	i	x	-4.8
O=C(NC1CCSc2ccccc21)c1cc(S(=O)(=O)N2CCOCC2)ccc1Cl (centres undefined)	i	i	i	i	x	-11.8
CC(=O)Nc1cccc(NC(=O)C(=O)NCC(c2ccco2)N2CCc3ccccc32)c1 (centres undefined)	i	i	i	i	x	-6.0
CN1CCN(c2oc(Cc3cccc4ccccc34)nc2C#N)CC1	i	i	i	i	-4.75	2.5
O=C1[C@H](Cc2ccccc2)NCC=CC[C@H](c2ccc(Cl)cc2)N1Cc1ccccc1	i	x	x	x	x	x
CC1CCN(S(=O)(=O)c2ccc(NC(=O)[C@@H]3CCCN3C(=O)c3cccs3)cc2)CC1	i	x	x	x	x	x
O=C(Nc1nc(-c2ccccn2)cs1)c1ccc(Br)s1	i	i	i	i	38.9*	-11.5
CCOC(=O)c1oc2ccc(S(=O)(=O)n3nc(-c4ccc(OC)cc4)cc3N)cc2c1C	i	i	i	9*	0.00535	-6.0
CCn1ncc(Br)c1C(=O)Nc1cc(C)on1	i	i	i	i	x	-5.7
COc1ccc(NC(=O)Nc2cc(C)cc(C)c2)cn1	i	i	i	i	0.532	-7.5
O=[N+]([O-])c1ccccc1OCC(O)CN1CCN(CC(O)COc2ccccc2[N+](=O)[O-])CC1 (centres undefined)	i	i	11*	i	x	-3.7
CCc1ccc2[nH]c3nc(SCC(=O)NNC(=O)c4ccc(C(C)(C)C)cc4)nnc3c2c1	i	i	i	i	x	-10.7
O=C(Oc1ccc2c(=O)c(Oc3ccc4ccccc4c3)coc2c1)c1cncc(Br)c1	i	i	i	i	x	10.5*
SMILES	KCNK3 block	KCNK9 inh	KCNQ1 inh	KCNQ1 act	Cl transport mod	hERG protect
Cc1ccc(C(C)C)c(OCC#CCN2CCOCC2)c1	i	i	i	i	x	-6.0
O=C(CCn1c(=O)oc2ccccc21)Nc1nc2ccccc2s1	i	-7.24*	i	i	x	-11.3
CC(NC(=O)c1ccco1)C(=O)OCc1cccc(C(F)(F)F)c1 (centres undefined)	i	x	x	x	x	x
CCc1ccc2c(c1)Sc1ccccc1CC2N1CCN(C)CC1 (centres undefined)	i	i	i	i	x	-19.9
O=C(COC(=O)c1ccc2c(c1)OCO2)Nc1nc(-c2ccccc2)cs1	i	i	i	i	-0.063	-1.4
COc1cccc(C(C[N+](=O)[O-])c2c(C)[nH]n(-c3ccccc3)c2=O)c1 (centres undefined)	i	i	8*	i	x	-21.9
CCCCCc1cc(OC)cc2c1C(=O)OC(C)(C)O2	-10.9*	x	x	x	x	x
CC(=O)NCCNc1ccc([N+](=O)[O-])cc1C#N	i	i	i	i	1.22	5.8*
O=C(c1cc(-c2ccccc2)nc2ccccc12)N1CCOCC1	i	i	i	i	x	-1.3
O=S(=O)(c1ccccc1Cl)N1CCC(Cc2ccccc2)CC1	i	i	6*	i	x	-17.9
CSC(=Nc1ccccc1)N=C(SCc1ccccc1)N(C)C	i	x	x	x	x	x
CCOC(=O)c1cnn(-c2nc(SC)nc3sc4c(c23)CCC4)c1N	i	-7.77*	i	i	-1.03	-14.4
CC(C)c1nc2c(s1)CCc1onc(-c3cccc([N+](=O)[O-])c3)c1-2	i	-6.66*	i	i	x	-7.2
O=C(NC(=S)Nc1cc([N+](=O)[O-])ccc1O)c1ccc2c(c1)OCO2	i	i	6*	i	x	-11.6
O=C(O)C1=C[C@@H](c2csc3ccccc23)C[C@@H](OCc2ccc(CO)cc2)O1	i	i	i	i	-3.12*	-10.3
CC1CC(C)CN(CCCNC(=O)c2cc3c(s2)-c2ccccc2OC3)C1 (centres undefined)	i	i	6*	i	x	-13.0
O=C(NCCCN1CCOCC1)c1cc2c([nH]c3ccccc32)c(-c2cccc(Br)c2)n1	i	i	8*	i	x	-30.4
CCOc1nc2ccccc2cc1C=O	i	i	i	11*	-0.0436	7.1*
C/C(=N/NC(=O)c1cc2ccccc2cc1O)c1ccco1	i	i	i	35*	x	24.7*
CC1CCCC(C)N1C(=O)COC(=O)c1cccnc1Cl (centres undefined)	i	x	x	x	x	x
S=c1[nH]nc(Cc2ccc(Br)cc2)n1/N=C/c1ccc(Cl)cc1	i	i	i	i	1.53	16.1*
O=C(CC(Nc1ccccc1)C(=O)O)c1ccccc1 (centres undefined)	i	i	i	i	x	-13.8
CC(=O)Nc1nc2c(F)cccc2s1	i	i	i	18*	1.68	2.7
